Data as given in ChEMBL document CHEMBL4177768, “Synthesis and Biological Evaluation of Derivatives of Indoline as Highly Potent Antioxidant and Anti-inflammatory Agents” (J Med Chem, 2018).
Calls of active or inactive are those of the source. The rule behind the calls is not given here.

Assays:
[1] = tested on: RAW264.7; test: Antiinflammatory activity in mouse RAW264.7 cells assessed as reduction in LPS-induced nitric oxide production at 1 pM to 100 nM incubated for 2 hrs prior to LPS challenge measured after 24 hrs by Griess assay; format: functional, cell-based
Procedure, shortened: (§1)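 RAW 264.7 macrophages were plated at 1×10^5 per well, grown overnight and washed with PBS. Compounds in water (final 1 pM-100 nM, medium with 2% FCS) were added 2 h at 37 °C before E. coli 0111:B4 LPS, 2.5 µg/mL. TNF-α was sampled at 8 h; IL-6 and nitrite (Griess) at 24 h. ELISA was used for cytokines. Values are % of the LPS + medium value in each experiment. Budesonide was the reference. 2-3 experiments, 6 wells per concentration.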

[2] = tested on: RAW264.7; test: Antiinflammatory activity in mouse RAW264.7 cells assessed as reduction in LPS-induced TNF-alpha production at 1 pM to 100 nM incubated for 2 hrs prior to LPS challenge measured after 8 hrs by ELISA; format: functional, cell-based; procedure, shortened: as §1
[3] = tested on: RAW264.7; test: Antiinflammatory activity in mouse RAW264.7 cells assessed as reduction in LPS-induced IL6 production at 1 pM to 100 nM incubated for 2 hrs prior to LPS challenge measured after 24 hrs by ELISA; format: functional, cell-based; procedure, shortened: as §1
[4] = tested on: RAW264.7; test: Cytoprotective activity against H2O2-induced oxidative stress in mouse RAW264.7 cells assessed as cell viability at 100 nM incubated for 2 hrs prior to H2O2 addition measured after 24 hrs by MTT assay (reference value: 68 to 72.8%); format: functional; details: read-out: Activity
[5] = tested on: RAW264.7; test: Cytoprotective activity against H2O2-induced oxidative stress in mouse RAW264.7 cells assessed as cell viability at 1 pM incubated for 2 hrs prior to H2O2 addition measured after 24 hrs by MTT assay (reference value: 68 to 72.8%); format: functional; details: read-out: Activity
[6] = Cytotoxicity against mouse RAW264.7 cells assessed as cell viability at 10^-8 M after 24 hrs by MTT assay relative to control; format: cell-based; details: read-out: Activity
Procedure, shortened: (§2)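 RAW 264.7 cells, seeded at 1×10^4 cells/mL and incubated 24 h, were exposed to compound from 1 pM to 100 nM. Viability was read by MTT (final 0.5 mg/mL, 1 h at 37 °C), with formazan dissolved in DMSO and OD at 570 nm. Results are compared with medium-only cells.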

[7] = Cytotoxicity against mouse RAW264.7 cells assessed as cell viability at 10^-7 M after 24 hrs by MTT assay relative to control; format: cell-based; details: read-out: Activity; procedure, shortened: as §2
[8] = Cytotoxicity against mouse RAW264.7 cells assessed as cell viability at 10^-9 M after 24 hrs by MTT assay relative to control; format: cell-based; details: read-out: Activity; procedure, shortened: as §2
[9] = Cytotoxicity against mouse RAW264.7 cells assessed as cell viability at 10^-11 M after 24 hrs by MTT assay relative to control; format: cell-based; details: read-out: Activity; procedure, shortened: as §2
[10] = Cytotoxicity against mouse RAW264.7 cells assessed as cell viability at 10^-10 M after 24 hrs by MTT assay relative to control; format: cell-based; details: read-out: Activity; procedure, shortened: as §2
[11] = Cytotoxicity against mouse RAW264.7 cells assessed as cell viability at 10^-12 M after 24 hrs by MTT assay relative to control; format: cell-based; details: read-out: Activity; procedure, shortened: as §2
[12] = tested on: RAW264.7; test: Antiinflammatory activity in mouse RAW264.7 cells assessed as reduction in LPS-induced TNF-alpha production at 100 pM to 100 nM incubated for 2 hrs prior to LPS challenge measured after 8 hrs by ELISA; format: functional, cell-based; procedure, shortened: as §1
[13] = tested on: RAW264.7; test: Antiinflammatory activity in mouse RAW264.7 cells assessed as reduction in LPS-induced IL-6 production at 100 pM to 100 nM incubated for 2 hrs prior to LPS challenge measured after 24 hrs by ELISA; format: functional, cell-based; procedure, shortened: as §1
[14] = tested on: RAW264.7; test: Cytoprotective activity against H2O2-induced oxidative stress in mouse RAW264.7 cells assessed as cell viability at 10 nM incubated for 2 hrs prior to H2O2 addition measured after 24 hrs by MTT assay (reference value: 68 to 72.8%); format: functional; details: read-out: Activity
[15] = tested on: RAW264.7; test: Cytoprotective activity against H2O2-induced oxidative stress in mouse RAW264.7 cells assessed as decrease in caspase-3 activity at 1 pM incubated for 4 hrs prior to H2O2 addition measured after 90 mins by caspase-GloR reagent-based luminescence assay relative to control; format: functional
Procedure, shortened: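 RAW 264.7 macrophages were pretreated with compound (1 pM or 1 nM) 4 h before H2O2 100 µM. Medium was replaced with fresh DMEM after 90 min and plates were incubated overnight. Caspase-Glo 3/7 reagent was added and luminescence read after 30 min at room temperature. Mean ± SD, 4-6 replicates.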

[16] = tested on: RAW264.7; test: Antiinflammatory activity in mouse RAW264.7 cells assessed as reduction in LPS-induced TNF-alpha production at 1 nM incubated for 2 hrs prior to LPS challenge measured after 8 hrs by ELISA; format: functional; design: scale not given: the % may be the effect or the level left; procedure, shortened: as §1
[17] = tested on: RAW264.7; test: Antiinflammatory activity in mouse RAW264.7 cells assessed as reduction in LPS-induced IL-6 production at 1 nM incubated for 2 hrs prior to LPS challenge measured after 24 hrs by ELISA; format: functional; design: scale not given: the % may be the effect or the level left; procedure, shortened: as §1
[18] = tested on: RAW264.7; test: Antiinflammatory activity in mouse RAW264.7 cells assessed as reduction in LPS-induced nitric oxide production at 1 nM incubated for 2 hrs prior to LPS challenge measured after 24 hrs by Griess assay; format: functional; design: scale not given: the % may be the effect or the level left; procedure, shortened: as §1
[19] = tested on: RAW264.7; test: Antiinflammatory activity in mouse RAW264.7 cells assessed as reduction in LPS-induced TNF-alpha production at 100 pM incubated for 2 hrs prior to LPS challenge measured after 8 hrs by ELISA; format: functional; procedure, shortened: as §1
[20] = tested on: RAW264.7; test: Antiinflammatory activity in mouse RAW264.7 cells assessed as reduction in LPS-induced IL-6 production at 100 pM incubated for 2 hrs prior to LPS challenge measured after 24 hrs by ELISA; format: functional; procedure, shortened: as §1
[21] = tested on: RAW264.7; test: Antiinflammatory activity in mouse RAW264.7 cells assessed as reduction in LPS-induced nitric oxide production at 100 pM incubated for 2 hrs prior to LPS challenge measured after 24 hrs by Griess assay; format: functional; procedure, shortened: as §1
[22] = tested on: RAW264.7; test: Cytoprotective activity against H2O2-induced oxidative stress in mouse RAW264.7 cells assessed as decrease in LDH release at 1 pM incubated for 2 hrs prior to H2O2 addition by colorimetric assay relative to control; format: functional; design: scale not given: the % may be the effect or the level left
Procedure, shortened: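 RAW 264.7 cells were seeded and pretreated with compound before H2O2 100 µM, in serum-free medium. Collected medium was centrifuged and incubated with reaction mix 30 min at room temperature. LDH was measured as NADH formation by colorimetric read at 490 nm. n = 8-10 replicates per concentration.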

[23] = tested on: RAW264.7; test: Cytoprotective activity against H2O2-induced oxidative stress in mouse RAW264.7 cells assessed as decrease in LDH release at 1 pM incubated for 2 hrs prior to H2O2 addition by colorimetric assay relative to control; design: scale not given: the % may be the effect or the level left
[24] = tested on: Mus musculus; test: Antiinflammatory activity in Balb/C mouse assessed as reduction in LPS-induced IL6 production in plasma at 1 umol/kg, sc administered LPS 15 mins post compound treatment measured after 4 hrs by ELISA; format: functional, organism-based
Procedure, shortened: (§3)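 Male Balb/C mice, 7-8 weeks old, given compound sc (0.1, 1 or 10 µmoles/kg) or saline. LPS 10 mg/kg was given ip 15 min later, and mice were killed 4 h after that. Spleens were homogenized in PBS with protease inhibitor and centrifuged at 14,000 g, 4 °C. Cytokines in plasma and tissue supernatants were measured by ELISA, with protein by BCA. Dexamethasone 5.6 µmoles/kg was the reference. n = 8-10 mice per treatment.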

[25] = tested on: Mus musculus; test: Antiinflammatory activity in Balb/C mouse assessed as reduction in LPS-induced TNF-alpha production in plasma at 1 umol/kg, sc administered LPS 15 mins post compound treatment measured after 4 hrs by ELISA; format: functional, organism-based; procedure, shortened: as §3
[26] = tested on: Mus musculus; test: Antiinflammatory activity in Balb/C mouse assessed as reduction in LPS-induced IL6 production in liver at 0.1 to 10 umol/kg, sc administered LPS 15 mins post compound treatment measured after 4 hrs by ELISA; format: functional, organism-based
[27] = tested on: Mus musculus; test: Antiinflammatory activity in Balb/C mouse assessed as reduction in LPS-induced IL6 production in brain at 0.1 to 10 umol/kg, sc administered LPS 15 mins post compound treatment measured after 4 hrs by ELISA; format: functional, organism-based
[28] = tested on: Mus musculus; test: Antiinflammatory activity in Balb/C mouse assessed as reduction in LPS-induced TNF-alpha production in spleen at 1 umol/kg, sc administered LPS 15 mins post compound treatment measured after 4 hrs by ELISA; format: functional, organism-based; procedure, shortened: as §3
[29] = tested on: Mus musculus; test: Antiinflammatory activity in Balb/C mouse assessed as reduction in LPS-induced IL6 production in spleen at 1 umol/kg, sc administered LPS 15 mins post compound treatment measured after 4 hrs by ELISA; format: functional, organism-based; procedure, shortened: as §3

Row | Compound | Activity [1] | Activity [2] | Activity [3] | viability at 0.1 µM [4] [%] | viability at 24 h, 0.01 µM [6] [%] | viability at 24 h, 0.1 µM [7] [%] | viability at 24 h, 0.001 µM [8] [%] | viability at 24 h, 1e-05 µM [9] [%] | viability at 24 h, 0.0001 µM [10] [%] | viability at 24 h, 1e-06 µM [11] [%] | also measured
1 | COc1ccc2c(c1)CCN2CCC(=O)O | inactive | inactive | inactive | 87.1 |  |  |  |  |  |  | 
2 | CC(C)NC(=O)CCN1CCc2ccc(F)cc21 | inactive | inactive | inactive | 86.9 |  |  |  |  |  |  | 
3 | CC(C)NC(=O)CCN1CCc2cc(Cl)ccc21 | inactive | inactive | inactive |  | 104 | 103 | 97.9 | 96.3 | 98.2 | 95.6 | viability at 1 pM [5]: 95.7%
4 | CC(C)NCCCN1CCc2cccc(O)c21.Cc1ccc(S(C)(=O)=O)cc1.Cc1ccc(S(C)(=O)=O)cc1 |  |  |  |  |  |  |  |  |  |  | Activity [12]: inactive; Activity [13]: inactive
5 | c1ccc2c(c1)CCN2 [INDOLINE] |  |  |  |  |  |  |  |  |  |  | viability at 0.01 µM [14]: 90.4%
6 | Cc1ccc(S(C)(=O)=O)cc1.Cc1ccc(S(C)(=O)=O)cc1.NCCCN1CCc2cccc(OCc3ccccc3)c21 | Dose-dependent effect | Dose-dependent effect |  | 79.3 |  |  |  |  |  |  | Activity [15]: inactive
7 | COc1ccc2c(c1)CCN2CCCNC(C)C.Cl.Cl | Dose-dependent effect | Dose-dependent effect |  |  |  |  |  |  |  |  | Activity [16]: 50%; Activity [17]: 50%; Activity [18]: 50%; viability at 0.01 µM [14]: 87.1%
8 | COC(=O)CCN1CCc2ccc(C)cc21 | inactive | inactive | inactive |  |  |  |  |  |  |  | viability at 0.01 µM [14]: 87.2%
9 | COC(=O)CCC1CNc2ccccc21 (stereo not given) |  |  |  |  | 94.5 | 92.9 | 97.1 | 93.2 | 96.6 | 99.5 | Activity [16]: Active; Activity [17]: Active; Activity [19]: Active; Activity [18]: Active; Activity [20]: Active; Activity [21]: Active
10 | Cl.OCCCN1CCc2ccccc21 |  |  |  | 89.8 | 92.3 | 94.4 | 95.1 | 89.9 | 91.6 | 89.5 | Activity [12]: Active; Activity [13]: Active; Activity [22]: 16%; Activity [23]: 16%
11 | COC(=O)CCN1CCc2cc(OC)ccc21.Cl | Active |  |  |  |  |  |  |  |  |  | Activity [15]: 60%; Activity [22]: 16%; viability at 1 pM [5]: 91%; Activity [23]: 16%
12 | CCCC1O[C@@H]2C[C@H]3[C@@H]4CCC5=CC(=O)C=C[C@]5(C)[C@H]4[C@@H](O)C[C@]3(C)[C@]2(C(=O)CO)O1 (stereo not given in full) | Active |  |  |  |  |  |  |  |  |  | Activity [12]: Active; Activity [13]: Active
13 | COc1ccc2c(c1)CCN2CCCO.Cl | Active | Active | Active |  | 91.4 | 91.9 | 95.3 | 93.4 | 93.9 | 91.9 | Activity [24]: Active; Activity [25]: Active; Activity [26]: Active; Activity [27]: Active; Activity [19]: 50%; Activity [20]: 50%; Activity [21]: 50%; viability at 1 pM [5]: 95.6%; Activity [28]: Active; Activity [29]: Active
